ChEMBL document CHEMBL4330068, “Design, synthesis and evaluation of pentacycloundecane and hexacycloundecane propargylamine derivatives as multifunctional neuroprotective agents” (Eur J Med Chem, 2019)
Blank lines part the entries; values can stand above or below the compound they belong to. Calls of active or inactive are those of the source. No cut-off for these calls is given here.

How the values were obtained:
[1] = molecular target: Glutamate [NMDA] receptor (Homo sapiens) (UniProt Q05586+Q12879+Q13224+O15399+O60391+Q14957+Q8TCU5); experiment: Antagonist activity at NMDA receptor in human SH-SY5Y cells assessed as reduction in NMDA/glycine-stimulated calcium influx at 10 uM preincubated for 30 mins in presence of Mag-Fura-2/AM dye followed by NMDA/glycine stimulation and measured over 35 secs by fluorescence assay (reference value: 100%); assay type: cell-based
How it was run: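 SH-SY5Y cells loaded with ratiometric Ca indicator Mag-Fura-2/AM, incubated with compound at 10 µM for 30 min at 37 °C, then stimulated with concentrated NMDA/glycine solution; fluorescence change from cytosolic Ca rise read on plate reader. % NMDAr inhibition calculated relative to MK-801 (10 µM); DMSO vehicle. Mean of at least 9 independent experiments.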

[2] = molecular target: Voltage-gated L-type calcium channel (Homo sapiens, UniProt Q13936+Q13698+Q01668+O60840); experiment: Inhibition of voltage-dependent L-type calcium channel in human SH-SY5Y cells assessed as reduction in KCl-stimulated calcium influx at 100 uM preincubated for 30 mins in presence of Mag-Fura-2/AM dye followed by KCl stimulation and measured over 35 secs by fluorescence assay; assay type: cell-based; conditions: 35 s
[3] = molecular target: T1, Amine oxidase [flavin-containing] A (Homo sapiens, UniProt P21397); experiment: Inhibition of recombinant human MAO-A using kynuramine as substrate after 20 mins by fluorescence assay
T1 sequence (P21397 whole entry): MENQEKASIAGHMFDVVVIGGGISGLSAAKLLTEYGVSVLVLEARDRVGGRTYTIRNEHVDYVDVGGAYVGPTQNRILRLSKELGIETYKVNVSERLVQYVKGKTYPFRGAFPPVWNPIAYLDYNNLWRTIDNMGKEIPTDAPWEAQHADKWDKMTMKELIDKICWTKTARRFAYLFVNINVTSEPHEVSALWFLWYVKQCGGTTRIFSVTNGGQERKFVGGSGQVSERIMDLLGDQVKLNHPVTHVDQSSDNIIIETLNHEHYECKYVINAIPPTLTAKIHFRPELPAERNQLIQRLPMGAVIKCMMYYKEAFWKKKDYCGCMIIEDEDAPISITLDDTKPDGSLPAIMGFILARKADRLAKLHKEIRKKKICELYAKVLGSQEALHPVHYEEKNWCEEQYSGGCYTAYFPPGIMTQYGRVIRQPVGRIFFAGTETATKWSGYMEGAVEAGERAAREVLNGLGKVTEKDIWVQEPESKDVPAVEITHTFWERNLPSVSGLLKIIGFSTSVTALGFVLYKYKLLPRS

SH-SY5Y [4] = experiment: Neuroprotective activity in human SH-SY5Y cells assessed as reduction in MPP+ induced cytotoxicity by measuring cell viability at 1 uM preincubated for 2 hrs followed by MPP+ addition and measured after 48 hrs by MTT assay (reference value: 45%); assay type: functional
SH-SY5Y [5] = experiment: Neuroprotective activity in human SH-SY5Y cells assessed as reduction in MPP+ induced cytotoxicity at 5 to 10 uM preincubated for 2 hrs followed by MPP+ addition measured after 48 hrs by MTT assay; assay type: functional, cell-based
[6] = Cytotoxicity against human SH-SY5Y cells assessed as cell viability at 10 uM after 48 hrs by MTT assay (reference value: 100%); assay type: cell-based; conditions: read-out: Activity
How it was run: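 SH-SY5Y cells exposed to compound at 10, 50 or 100 µM for 48 h; viability by MTT, read spectrophotometrically. DMSO vehicle-treated cells set as 100% viability. Mean ± SEM, n = 3 with four fields per repeat; ANOVA.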

[7] = molecular target: T2, Amine oxidase [flavin-containing] B (Homo sapiens, UniProt P27338); experiment: Inhibition of recombinant human MAO-B using kynuramine as substrate after 20 mins by fluorescence assay
T2 sequence (P27338 whole entry): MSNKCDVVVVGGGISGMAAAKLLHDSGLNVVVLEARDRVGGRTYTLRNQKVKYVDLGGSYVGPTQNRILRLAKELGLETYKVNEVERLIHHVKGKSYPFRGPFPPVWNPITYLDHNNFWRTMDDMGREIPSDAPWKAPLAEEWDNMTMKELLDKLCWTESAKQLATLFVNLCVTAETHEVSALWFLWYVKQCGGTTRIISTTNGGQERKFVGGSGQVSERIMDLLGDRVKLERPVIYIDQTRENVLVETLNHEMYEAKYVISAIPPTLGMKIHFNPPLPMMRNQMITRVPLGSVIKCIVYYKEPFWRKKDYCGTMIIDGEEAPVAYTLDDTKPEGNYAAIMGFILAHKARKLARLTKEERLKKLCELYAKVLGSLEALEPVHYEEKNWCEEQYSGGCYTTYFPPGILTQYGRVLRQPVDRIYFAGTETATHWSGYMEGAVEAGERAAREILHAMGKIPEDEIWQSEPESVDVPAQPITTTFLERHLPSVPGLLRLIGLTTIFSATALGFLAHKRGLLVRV

[8] = molecular target: T2, Amine oxidase [flavin-containing] B; experiment: Reversible inhibition of recombinant human MAO-B at 2 times IC50 preincubated up to 60 mins followed by kynuramine substrate addition and measured after 20 mins by fluorescence assay
[9] = molecular target: T1, Amine oxidase [flavin-containing] A; experiment: Irreversible inhibition of recombinant human MAO-A at 2 times IC50 preincubated up to 60 mins followed by kynuramine substrate addition and measured after 20 mins by fluorescence assay
How it was run: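 Recombinant human MAO-A is preincubated with inhibitor for 0, 15, 30 or 60 min, then the kynuramine reaction is started. Residual oxidation rate is read as 4-hydroxyquinoline fluorescence (RFU). Results are the mean of three independent experiments.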

[10] = molecular target: T2, Amine oxidase [flavin-containing] B; experiment: Inhibition of recombinant human MAO-B using kynuramine as substrate after 20 mins by fluorescence assay relative to control
How it was run: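 Recombinant human MAO-B oxidises kynuramine. The product, 4-hydroxyquinoline, is read by fluorescence in the supernatant (excitation 310 nm, emission 400 nm).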

Structure (SMILES): C#CCNC12OC3C4C5CC(C6C5C3C61)C42 (stereo unspecified)
inhibition [1]: inactive
inhibition (INH) [2]: Not Active

Structure (SMILES): Nc1ccc(CNC23OC4C5C6CC(C7C6C4C72)C53)cc1 (stereo unspecified)
inhibition [1]: inactive

Structure (SMILES): COCCOC(=O)C1=C(C)NC(C)=C(C(=O)OC(C)C)C1c1cccc([N+](=O)[O-])c1 (stereo unspecified)
inhibition [1]: inactive

Structure (SMILES): Nc1ccc(CN2C3C4C5CC6C7C5C3C7C2(O)C64)cc1 (stereo unspecified)
IC50 [3]: > 100 µM
inhibition [1]: 11.9%
Activity (SH-SY5Y [4]): 31%
Activity (SH-SY5Y [5]): Active
viability at 48 h, 10 µM [6]: 101%
IC50 [7]: > 100 µM

Structure (SMILES): C#CCNCc1ccc(CN2C3C4C5CC6C7C5C3C7C2(O)C64)cc1 (stereo unspecified)
inhibition (INH) [8]: Active
IC50 [3]: 56.2 µM
inhibition (INH) [9]: Active
inhibition [1]: 0.6%
Activity (SH-SY5Y [4]): 43%
Activity (SH-SY5Y [5]): Active
viability at 48 h, 10 µM [6]: 98%
IC50 [7]: 3.8 µM

Structure (SMILES): C#CCN1C2C3C4CC5C6C4C2C6C1(O)C53 (stereo unspecified)
inhibition (INH) [10]: 6%
inhibition [1]: 4%
inhibition (INH) [2]: Not Active

Structure (SMILES): c1cc(C/N=C2\C3C4CC5C6C4C2C6C2(OCCO2)C53)ccc1C/N=C1/C2C3CC4C5C3C1C5C1(OCCO1)C42 (stereo unspecified)
inhibition [1]: 70.5%

Structure (SMILES): c1ccc(CNC23OC4C5C6CC(C7C6C4C72)C53)cc1 (stereo unspecified)
IC50 [3]: > 100 µM
inhibition [1]: 32.5%
Activity (SH-SY5Y [4]): 66%
Activity (SH-SY5Y [5]): Active
viability at 48 h, 10 µM [6]: 86%
IC50 [7]: > 100 µM

Structure (SMILES): NCc1ccc(CN2C3C4C5CC6C7C5C3C7C2(O)C64)cc1 (stereo unspecified)
IC50 [3]: > 100 µM
inhibition [1]: 59%
Activity (SH-SY5Y [4]): 46%
Activity (SH-SY5Y [5]): Active
viability at 48 h, 10 µM [6]: 107%
IC50 [7]: > 100 µM

More lines, now with the values ahead:

inhibition [1]: 26.1%
Structure (SMILES): ClCc1ccc(CNC23OC4C5C6CC(C7C6C4C72)C53)cc1 (stereo unspecified)

inhibition [1]: 63.9%
Structure (SMILES): C#CCNCc1ccc(CNC2C3C4CC5C6C4C2C6C2(OCCO2)C53)cc1 (stereo unspecified)

inhibition [1]: 49.5%
Structure (SMILES): NCc1ccc(C/N=C2/C3C4CC5C6C4C2C6C2(OCCO2)C53)cc1 (stereo unspecified)

inhibition [1]: 31.4%
Structure (SMILES): C#CCNCc1ccc(CNC23OC4C5C6CC(C7C6C4C72)C53)cc1 (stereo unspecified)

inhibition [1]: inactive
Structure (SMILES): NCc1ccc(CNC2C3C4CC5C6C4C2C6C2(OCCO2)C53)cc1 (stereo unspecified)

inhibition [1]: 88.3%
Structure (SMILES): C#CCNCc1ccc(C/N=C2/C3C4CC5C6C4C2C6C2(OCCO2)C53)cc1 (stereo unspecified)

inhibition [1]: 63.1%
Structure (SMILES): Nc1ccc(C/N=C2/C3C4CC5C6C4C2C6C2(OCCO2)C53)cc1 (stereo unspecified)
